# Assay outcomes as filed in PubChem.
# PostGolgi ctrl – inhibits growth of the yeast control strain; inhibition, % at 10 µM; efflux-deficient yeast background strain, growth absorbance A615, 16 h; 98,000 compounds, 5% hits
# PLAP act – activators of human placental alkaline phosphatase. P05187. purified PLAP enzyme, luminescent substrate read-out; stronger effect = higher value. activation fold at 20 µM. 96,000 compounds, 1.2% hits. AID 696; in the data active means activation fold above about 2
# Target sequence (P05187 whole entry, looked up): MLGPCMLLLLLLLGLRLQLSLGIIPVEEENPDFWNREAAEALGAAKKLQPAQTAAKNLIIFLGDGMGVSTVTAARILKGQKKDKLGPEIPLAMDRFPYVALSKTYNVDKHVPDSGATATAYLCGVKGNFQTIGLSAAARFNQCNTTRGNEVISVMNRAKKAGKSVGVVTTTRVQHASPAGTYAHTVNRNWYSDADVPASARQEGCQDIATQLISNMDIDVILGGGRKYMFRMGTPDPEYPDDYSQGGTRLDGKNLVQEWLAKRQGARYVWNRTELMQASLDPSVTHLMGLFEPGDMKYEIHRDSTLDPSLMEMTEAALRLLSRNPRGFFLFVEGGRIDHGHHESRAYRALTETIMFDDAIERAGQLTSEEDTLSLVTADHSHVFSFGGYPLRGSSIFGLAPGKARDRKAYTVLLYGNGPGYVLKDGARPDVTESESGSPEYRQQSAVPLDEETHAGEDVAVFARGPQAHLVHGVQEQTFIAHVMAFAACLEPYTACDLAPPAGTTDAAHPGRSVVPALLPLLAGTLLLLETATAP
# Ecoli tolC – growth inhibitors of E. coli BW25113 tolC mutant | OD615 | growth inhibition, % at 10 µM (by protocol) | 65,000 compounds, 2.2% hits;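 active means growth inhibition at or above a cutoff equal to the mean over every tested compound plus 3 SD, cut at about 60% in these data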;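 further: growth measured after 20 h incubation at 37 °C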
#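 Test system: E. coli BW25113 ΔtolC::kan bacteria | Medium: Kanamycin-containing LB broth (50 µg/mL) | Dosing: One dose of 10 µM final | Times: 20 h incubation with compound, 37 °C | Detection: Optical density read at 615 nm | Read-out basis: Percent growth inhibition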
# HePTP inhibitor – blocks human HePTP tyrosine phosphatase | P35236 | recombinant HePTP phosphatase activity, OD absorbance | inhibition, % at 20 µM | 110,000 compounds, 0.64% hits | AID 521; in the data active means inhibition above about 50%;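 further: plate controls were vehicle for no effect and reference inhibitor for full effect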
# PostGolgi yeast – growth inhibition of a yeast mutant, post-Golgi transport screen. post-Golgi transport phenotypic cell assay. inhibition, % at 10 µM. 98,000 compounds, 0.9% hits. AID 739;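 further: yeast cells grown in 1536-well plates; yeast grown about 18 h at 30C before absorbance read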
# E coli WT exp – blocks growth of wild type E. coli BW25113; OD600 absorbance; growth inhibition, % at 100 µM; 98,000 compounds, 0.15% hits; AID 710;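 active means growth inhibition above about 50% at one test dose, limit read from the data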;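 further: growth measured after 20 h incubation at 37 °C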
# * marks the source's active call; other numbers are inactive results; nt = not tested or not shown. Hits are enriched below; roughly 5.4% of the tested compounds scored in any of these assays. Unless noted, no stated cut-off is given here; in the data, active means inhibition above about 30%; inactive means the rest.
SMILES,PostGolgi ctrl,PLAP act,Ecoli tolC,HePTP inhibitor,PostGolgi yeast,E coli WT exp
Clc1ccc(CSc2nnc(-c3ccccn3)n2Cc2ccco2)c(Cl)c1,52*,1.7,43,-1,4,-9
O=c1nc(-c2ccccc2)c2ccccc2[nH]1,59*,1.1,-18,1,0,13
CCN1CCN(CCCNc2ncnc3nc[nH]c23)CC1,-1,1.2,3,1,-10,2
CCOC(=O)C(CC(C)C)NC(=O)/C(=C\c1ccccc1F)NC(=O)c1ccccc1 (stereo not given),nt,nt,nt,5,nt,nt
O=C(NNC(=S)NC(=O)c1ccccc1[N+](=O)[O-])c1ccccc1[N+](=O)[O-],3,2.5*,nt,nt,-8,8
FC(F)(F)c1cnc(Oc2ccccc2-c2nnco2)c(Cl)c1,-4,2.3*,nt,nt,-3,-3
Cc1cc2n(n1)C(c1c[nH]c3ccccc13)Nc1ccccc1-2 (stereo not given),55*,1.2,32,3,11,11
COc1cc(/C=C2/SC(=S)NC2=O)ccc1OS(=O)(=O)c1ccccc1[N+](=O)[O-],nt,nt,nt,59*,nt,nt
COc1ccccc1OCC(=O)N(Cc1nc(-c2ccccc2)no1)C1CCCCC1,26,1.5,62*,11,-9,-16
CC(C)(C)c1ccc(OCC(=O)NNC(=O)C(=O)N2CCCC2)cc1,nt,nt,nt,-7,nt,nt
CC1CCN(C(=O)c2ccc(N(C)S(=O)(=O)c3ccccc3)cc2)CC1,nt,nt,nt,-7,nt,nt
CCCCOc1ccc(-c2c(C#N)c(N)nc(SCC(N)=O)c2C#N)cc1,13,1.4,70*,1,1,1
Cc1cc(Cl)ccc1NCC(=O)NN,nt,nt,nt,-2,nt,nt
CCCc1cc(=O)oc2c(CN3CCCC3)c(O)c(Cl)cc12,3,2.9*,6,3,-28,-3
O=S(=O)(c1ccccc1C(O)(c1ccccc1)c1ccccc1)c1ccccc1C(O)(c1ccccc1)c1ccccc1,nt,nt,nt,6,nt,nt
Cc1cc(C)cc(NC(=O)CN2CCCN(S(=O)(=O)c3ccc(Br)s3)CC2)c1,42*,1,nt,nt,1,-20
CSc1nc2ccc(S(=O)(=O)NC3CCCCC3)cc2s1,71*,0.8,16,10,0,-2
OC(CNCC1CCCO1)Cn1c2ccc(Cl)cc2c2cc(Cl)ccc21 (stereo not given),103*,1.5,nt,nt,90*,65*
COc1cc(-c2cc(OC)c3c(C)oc(C)c3c(=O)c2)ccc1O,45*,1.2,7,0,7,7
COc1c(S(=O)(=O)n2nc(C)cc2C)ccc(Cl)c1Cl,31*,1.3,4,5,-2,0
Cc1cc(C)nc(N(C#N)Cc2ccccc2)n1,10,1.1,16,6,-2,2
Cc1nnc(NC(=O)c2sc3ccccc3c2Cl)s1,54*,1.4,11,2,6,0
CCCOC(=O)c1ccc(NC(=S)Nc2ccc(F)cc2)cc1,nt,nt,nt,2,nt,nt
O=C(COc1ccc(Br)cc1)Nc1ccccc1-c1ccccc1,nt,nt,nt,6,nt,nt
Cc1ccc(Nc2nc(CSc3nnnn3C)cs2)cc1,12,1.1,16,2,4,14
SMILES,PostGolgi ctrl,PLAP act,Ecoli tolC,HePTP inhibitor,PostGolgi yeast,E coli WT exp
CCOC(=O)C1CCN(C(=O)Cc2ccccc2OC)CC1,nt,nt,nt,-1,nt,nt
Cc1ccc(/C(O)=C2\C(=O)C(=O)N(CCCC(=O)O)C2c2ccccc2[N+](=O)[O-])cc1 (stereo not given),nt,nt,nt,7,nt,nt
O=C(CSc1nc2ccccc2s1)c1ccc(-c2ccccc2)cc1,nt,nt,nt,5,nt,nt
Cc1cc(C)n(Cc2ccccc2Cl)n1,9,1,-12,0,0,9
Cc1cccc(NC(=O)c2cc3n(n2)C(C(F)(F)F)CC(c2ccc4c(c2)OCO4)N3)c1 (stereo not given),58*,0.9,68*,12,9,-13
CC(=O)c1ccc(N2CCC(c3cc(-c4ccc(Cl)cc4)n[nH]3)CC2)c([N+](=O)[O-])c1,43*,1.3,nt,nt,41*,-12
O=C(C1CCCO1)N1CCN(C(c2ccccc2)c2ccccc2)CC1 (stereo not given),2,1.5,1,1,-2,8
Clc1ccc(/C=C/c2nc3ccccc3[nH]2)c(Cl)c1,75*,0.3,nt,nt,24,6
O=C(CSCC(=O)c1ccc([N+](=O)[O-])cc1)Nc1ccc2ccccc2c1,nt,nt,nt,4,nt,nt
Cc1nc(N)sc1C(=O)N/N=C/c1cccc(O)c1,nt,nt,nt,-9,nt,nt
Cc1c(-c2ccccc2)n[nH]c1C(=O)N/N=C/c1cccc([N+](=O)[O-])c1,nt,nt,nt,-12,nt,nt
COc1ccc(S(=O)(=O)Cc2ccc(C(=O)N3CCN(c4cc(Cl)ccc4C)CC3)o2)cc1,32*,1.6,35,8,-8,-18
COc1cccc(OCCNC(=O)C(c2ccccc2)c2ccccc2)c1,nt,nt,nt,-12,nt,nt
O=C(NCc1ccc(Cl)cc1)c1ccccc1Oc1ccccc1,33*,1.2,nt,nt,-8,0
CC1CCCN(c2ncnc3c2cnn3-c2ccc(Cl)cc2)C1 (stereo not given),nt,nt,96*,-2,nt,nt
Cc1ccc(SC(CC(=O)O)c2ccccc2)cc1 (stereo not given),nt,nt,nt,5,nt,nt
N/C(Cc1ccc(Cl)cc1)=N\OC(=O)c1ccccc1Cl,nt,nt,nt,-22,nt,nt
CCOCCCNC(=O)C1CCN(S(=O)(=O)N2CCCCC2)CC1,13,1.1,-4,8,-10,-12
CN1CCN(S(=O)(=O)c2cc(Cl)ccc2Br)CC1,nt,nt,nt,10,nt,nt
O=C1[C@H]2[C@@H](C(=O)N1c1cc(Cl)cc(Cl)c1)[C@]1(C(=O)Nc3ccccc31)N1CCC[C@@H]21,25,1.4,80*,4,-2,11
Cc1nc(NS(=O)(=O)c2cccs2)c2c3c(sc2n1)CCC3,29,1.5,20,1,-3,-3
Cc1cc(=O)n2c(-c3ccccc3C)n[nH]c2n1,5,0.8,-36,2,31*,-8
Cc1ccc(C(=O)Nc2ccc(I)cc2Cl)cc1[N+](=O)[O-],nt,nt,nt,2,nt,nt
O=C(NC(C(=O)N1CCCCC1)=C1CCCCC1)c1ccccc1,nt,nt,nt,-7,nt,nt
CCC(=O)N1CCc2cc(S(=O)(=O)NC(Cc3ccccc3)C(=O)NC3CCCCC3C)ccc21 (stereo not given),8,2.3*,nt,nt,20,-3
CCOC(=O)C1=C(C)NC(C)=C(C(=O)OCC)C1c1sccc1C,38*,1.1,nt,nt,-7,8
O=C(Cc1ccc(Cl)cc1)N1CCN(c2ccccn2)CC1,nt,nt,nt,5,nt,nt
O=C(O)CCCC(=O)OCc1ccco1,nt,nt,nt,102*,nt,nt
CCOC(=O)c1[nH]c2ccc(F)cc2c1NC(=O)c1cc(OC)c(OC)c(OC)c1,30*,1.3,3,0,-10,3
